We go through 1 compound from ChEMBL document CHEMBL5712919, “ARID1A Mutations Promote P300-Dependent Endometrial Invasion through Super-Enhancer Hyperacetylation” (Cell Rep, 2020).

The structures appear in SMILES notation. The source made the active and inactive calls. The rule behind the calls is not given here.

The target in data set [1] is Histone acetyltransferase p300 (Homo sapiens) (UniProt Q09472). Put plainly: Inhibition of P300 in human 12Z cells assessed as reduction in H3K27ac expression at 0.01 to 100 uM for 24 hrs by western blot analysis. Type of data set: cell-based. The settings on record: dose 0.01-100 µM. Summed up:
(§1)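 Histones were acid-extracted from A-485-treated 12Z cells with 0.2 N HCl in the presence of sodium butyrate. Extracts were run on a 15% SDS-PAGE gel and blotted with H3K27ac (1:1,000) and total H3 (1:2,000) antibodies, with IRDye 800CW secondary and fluorescence imaging.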

Data set [2] in a line: Cytotoxicity against human 12Z cells assessed as reduction in cell viability after 6 days by crystal violet staining based assay. It counts as toxicity. Put shortly: (§2)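 12Z cells seeded at 100 cells/well and, after 24 h, treated with A-485 from 10 nM to 100 μM. After 6 days, colonies stained with crystal violet and counted.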
Data set [3] can be described thus: Cytotoxicity against human 12Z cells transfected with control shRNA assessed as reduction in cell viability after 6 days by crystal violet staining based assay. Type of data set: toxicity. Put shortly: as §2
A short description of data set [4]: Cytotoxicity against human 12Z cells transfected with shARID1A assessed as reduction in cell viability after 6 days by crystal violet staining based assay. To be noted: 144 h. Type of data set: functional. Summed up:
as §2

In data set [5] the test system is 12Z. The data set is described as follows: Inhibition of cell invasion in human 12Z cells transfected with shARID1A at 10 to 100 nM after 24 hrs by transwell invasion assay. It counts as functional, cell-based. The settings on record: dose 10-100 nM. Summed up: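 12Z cells were siRNA-transfected and drug added 24 h later. At 48 h, 30,000 cells in 0.3 mg/mL Matrigel were seeded on Matrigel-coated 8 μm transwells, with serum-free medium on top and 5% FBS medium below, drug in both chambers. After 16 hr, cells were stained with calcein-AM, unmigrated cells were removed, and five fields/well were imaged and counted.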

Data set [6] has as its system 12Z. The data set is described as follows: Inhibition of cell migration in human 12Z cells transfected with shARID1A at 31 to 316 nM after 24 hrs by Matrigel based analysis. It counts as functional. To be noted: dose 31-316 nM, in the assay text read “culture-insert gap assay” for “Matrigel based analysis”. Summed up:
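12Z cells (4,000/well) in 4-well culture inserts were transduced with control or shARID1A lentivirus (MOI 100). Serum-free medium with drug or vehicle was added after 24 hr, and inserts were removed at 16 hr. Front distances at 16 points were imaged at 0 and 24 hr, and migration was taken as the 0 h minus 24 h mean distance.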

Data set [7] relates to 12Z. Put plainly: Induction of anchorage-dependent cell death in human 12Z cells assessed as increase in caspase3/7 level at 100 nM after 24 hrs by caspase-Glo 3/7 assay. Type of data set: functional, cell-based. Put shortly: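 The Caspase-Glo 3/7 assay was run in suspension. siRNA-transfected 12Z cells (48 hr), drug-treated for 24 hr, were seeded at 10,000 cells/well on cell-repellent plates in serum-free DMEM/F12 with A-485 or vehicle. After 24 hr, Caspase-Glo reagent was added 1:1 and incubated 1 hr at 37°C before reading luminescence.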

Data set [8] deals with 12Z. Put plainly: Induction of cell death in human 12Z cells transfected with shARID1A assessed as increase in ratio of dead to live cells at 100 nM after 16 hrs by Matrigel based analysis. It counts as functional. Summed up:
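12Z cells were siRNA-transfected and drug-treated 24 h post-transfection. At 48 h, 10,000 cells in 0.3 mg/mL Matrigel were seeded on Matrigel-coated wells in serum-free medium with 100 nM A-485 or vehicle.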

For data set [9], the target named is Histone acetyltransferase p300 (Homo sapiens) (UniProt Q09472). Put plainly: Inhibition of P300 in human 12Z cells assessed as reduction in H3K27ac expression at 316 nM for 24 hrs by western blot analysis. It counts as cell-based. Summed up: as §1
Sequence of Histone acetyltransferase p300 (Homo sapiens) (Q09472 whole entry): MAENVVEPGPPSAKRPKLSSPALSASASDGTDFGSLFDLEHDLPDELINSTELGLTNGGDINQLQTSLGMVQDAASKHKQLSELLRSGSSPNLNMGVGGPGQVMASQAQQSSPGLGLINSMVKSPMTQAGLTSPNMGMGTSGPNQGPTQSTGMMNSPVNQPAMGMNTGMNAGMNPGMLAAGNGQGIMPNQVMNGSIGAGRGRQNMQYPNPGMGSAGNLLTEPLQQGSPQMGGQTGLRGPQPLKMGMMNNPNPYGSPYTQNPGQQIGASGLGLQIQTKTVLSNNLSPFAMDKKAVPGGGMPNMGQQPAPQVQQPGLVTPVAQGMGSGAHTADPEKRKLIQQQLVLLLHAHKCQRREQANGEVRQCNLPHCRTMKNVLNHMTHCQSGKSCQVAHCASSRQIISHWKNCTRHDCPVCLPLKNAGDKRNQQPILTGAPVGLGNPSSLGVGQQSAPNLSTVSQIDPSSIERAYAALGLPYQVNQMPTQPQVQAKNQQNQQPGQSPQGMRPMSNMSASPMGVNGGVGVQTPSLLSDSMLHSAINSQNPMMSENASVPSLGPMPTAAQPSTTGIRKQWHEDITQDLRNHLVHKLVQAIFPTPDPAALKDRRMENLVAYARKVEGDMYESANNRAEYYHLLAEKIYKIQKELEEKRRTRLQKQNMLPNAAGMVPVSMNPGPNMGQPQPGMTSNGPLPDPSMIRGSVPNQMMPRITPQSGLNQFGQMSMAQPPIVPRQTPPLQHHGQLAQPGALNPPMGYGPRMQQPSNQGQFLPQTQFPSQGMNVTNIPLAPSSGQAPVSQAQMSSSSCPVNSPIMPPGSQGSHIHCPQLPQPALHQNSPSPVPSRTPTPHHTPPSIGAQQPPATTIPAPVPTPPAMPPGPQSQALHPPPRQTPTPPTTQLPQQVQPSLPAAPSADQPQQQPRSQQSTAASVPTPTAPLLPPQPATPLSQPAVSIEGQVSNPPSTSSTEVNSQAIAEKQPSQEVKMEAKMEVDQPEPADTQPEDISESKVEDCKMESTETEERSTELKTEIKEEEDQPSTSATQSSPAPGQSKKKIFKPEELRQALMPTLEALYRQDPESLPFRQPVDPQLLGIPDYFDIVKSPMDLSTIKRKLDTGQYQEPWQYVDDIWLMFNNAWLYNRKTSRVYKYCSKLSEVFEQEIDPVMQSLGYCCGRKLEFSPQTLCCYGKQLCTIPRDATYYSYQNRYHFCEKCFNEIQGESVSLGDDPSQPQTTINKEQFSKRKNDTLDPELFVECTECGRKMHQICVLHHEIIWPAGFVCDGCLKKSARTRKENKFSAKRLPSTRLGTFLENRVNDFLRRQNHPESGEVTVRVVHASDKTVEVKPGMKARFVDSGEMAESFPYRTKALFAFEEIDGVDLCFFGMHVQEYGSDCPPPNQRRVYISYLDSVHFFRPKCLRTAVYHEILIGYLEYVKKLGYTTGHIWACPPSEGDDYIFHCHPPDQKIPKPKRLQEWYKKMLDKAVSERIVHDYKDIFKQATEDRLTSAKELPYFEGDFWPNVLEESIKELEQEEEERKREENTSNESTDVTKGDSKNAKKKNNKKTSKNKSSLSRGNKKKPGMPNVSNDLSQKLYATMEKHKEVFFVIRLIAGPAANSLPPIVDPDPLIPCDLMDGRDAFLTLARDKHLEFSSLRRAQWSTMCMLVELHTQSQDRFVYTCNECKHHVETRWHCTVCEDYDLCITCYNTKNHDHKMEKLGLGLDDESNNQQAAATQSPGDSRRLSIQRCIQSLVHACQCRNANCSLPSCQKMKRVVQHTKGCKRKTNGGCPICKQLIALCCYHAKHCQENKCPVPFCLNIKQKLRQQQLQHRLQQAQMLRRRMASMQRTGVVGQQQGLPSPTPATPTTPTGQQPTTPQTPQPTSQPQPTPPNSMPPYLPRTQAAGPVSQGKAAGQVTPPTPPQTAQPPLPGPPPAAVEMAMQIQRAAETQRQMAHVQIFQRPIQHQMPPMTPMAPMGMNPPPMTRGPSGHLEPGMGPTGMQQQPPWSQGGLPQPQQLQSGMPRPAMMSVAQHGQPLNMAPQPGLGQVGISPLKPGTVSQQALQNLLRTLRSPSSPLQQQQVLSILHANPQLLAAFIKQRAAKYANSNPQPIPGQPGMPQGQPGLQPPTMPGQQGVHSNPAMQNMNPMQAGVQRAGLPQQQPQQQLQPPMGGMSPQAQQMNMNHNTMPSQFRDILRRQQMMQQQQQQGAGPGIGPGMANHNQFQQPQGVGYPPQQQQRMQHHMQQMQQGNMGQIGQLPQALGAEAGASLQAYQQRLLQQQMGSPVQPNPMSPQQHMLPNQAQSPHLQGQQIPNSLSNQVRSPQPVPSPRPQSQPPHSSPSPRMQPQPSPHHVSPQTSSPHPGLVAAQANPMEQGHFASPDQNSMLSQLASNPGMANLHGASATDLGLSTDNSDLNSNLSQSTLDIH
A short description of data set [10]: Cytotoxicity against human 12Z cells assessed as reduction in cell viability after 72 hrs at 0.01 to 100 uM by calcein-AM stainig based fluorescence assay. It counts as toxicity. The settings on record: dose 0.01-100 µM. Summed up: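 12Z cells seeded at 4,000 cells/well, transfected 24 h later, then drug-treated 24 h after transfection for 48–72 hr. Viable cells were read after 1 h with 2 μg/mL calcein-AM as fluorescence.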

A short description of data set [11]: Cytotoxicity against human 12Z cells transfected with control shRNA assessed as reduction in cell viability at 0.01 to 100 uM after 72 hrs by crystal violet staining fluorescence assay. Type of data set: toxicity, cell-based. The settings on record: dose 0.01-100 µM.
The test system of data set [12] is 12Z. The data set is described as follows: Growth inhibition of human 12Z cells transfected with shARID1A assessed as reduction in cell viability at 0.01 to 100 uM after 72 hrs by crystal violet staining fluorescence assay. It counts as functional, cell-based. The settings on record: dose 0.01-100 µM.
In data set [13] the target is Histone acetyltransferase p300 (Homo sapiens) (UniProt Q09472). The data set is described as follows: Inhibition of P300 in human 12Z cells transfected with shARID1A assessed as affected in H3K27ac expression at 1 uM for 24 hrs by CUT and run analysis. It counts as cell-based.
The target is the same in data set [14]. The data set is described as follows: Inhibition of P300 in human 12Z cells transfected with shARID1A assessed as decrease in SERPINE1 RNA expression at 100 nM by RNA-seq analysis. It counts as cell-based.
The target is the same in data set [15]. Put plainly: Inhibition of P300 in human 12Z cells transfected with shARID1A assessed as decrease in SERPINE1 RNA expression at 100 nM for 24 hrs by Western blot analysis. It counts as cell-based.

In the case of `CNC(=O)Nc1ccc2c(c1)CC[C@@]21OC(=O)N(CC(=O)N(Cc2ccc(F)cc2)[C@@H](C)C(F)(F)F)C1=O` [A-485], the inhibition entry in [1], in [5], in data set [6], in data set [9], in data set [13] and in data set [14] was “Active” each time. The inhibition entry in data set [15] is “Active”. In addition, the IC50 at 6 days in data set [2] came to 3.32 µM; in [3], 3.61 µM. Further, the IC50 in [4] was 5.35 µM. The outcome in data set [7] and in data set [8] was Active. Moreover, the Activity entry in data set [10] and in data set [11] was “Toxic” each time. Besides, the “growth inhibition (GI)” value in [12] was “Active”.
